High-throughput results as filed in PubChem.
A selection: hits, their analogues and other compounds. The true share with any hit is near 2.6%.
MC4R antagonist – MC4R antagonists of cAMP signaling, primary screen, cell-based, TR-FRET, antagonist arm of biased-ligand search. MC4R-expressing cells, MTII-stimulated cAMP, LANCE TR-FRET. inhibition, % at 6.5 µM. 0.48% of 360,000 active. AID 540295, 2011;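 active = inhibition above its plate's cutoff, the mean of tested wells on that plate plus 3 SD, cut at about 29% in these data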
Target sequence (P32245 whole entry, looked up): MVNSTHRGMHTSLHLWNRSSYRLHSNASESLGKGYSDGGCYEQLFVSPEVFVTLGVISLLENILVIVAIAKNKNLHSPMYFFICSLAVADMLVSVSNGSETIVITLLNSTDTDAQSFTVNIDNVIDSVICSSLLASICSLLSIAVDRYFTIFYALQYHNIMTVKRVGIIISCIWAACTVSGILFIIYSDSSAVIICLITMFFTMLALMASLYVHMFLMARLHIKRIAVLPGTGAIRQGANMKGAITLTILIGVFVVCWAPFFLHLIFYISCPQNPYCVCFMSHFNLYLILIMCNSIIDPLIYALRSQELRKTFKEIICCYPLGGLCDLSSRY
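Material: human MC4R-expressing U2OS cells. Probe or stimulus: Melanotan II challenge. Dosing: 6.5 µM single dose. Times: 30-min compound, 1-h challenge, 1-h detection, room temperature. Technique: TR-FRET with Eu-cAMP and labeled anti-cAMP, 671 nm. Replication: singlicate.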
iPSC survival up – enhancers of single-cell hiPSC survival, primary screen, ATPlite luminescence. 100% = ROCK inhibitor wells, 0% = DMSO. survival enhancement, % at 20 µM. 0.044% of 360,000 active. AID 602274, 2012; in the data active = survival enhancement above about 18%;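 also: cells exposed to compounds for 16 hours before the ATP read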
MC4R ag barr – MC4R agonists recruiting beta-arrestin, primary screen, cell-based, luminescence, agonist arm of biased-ligand search | Melanocortin receptor 4 (Homo sapiens), P32245 | U2OS MC4R beta-arrestin complementation; percent of melanotan II response, DMSO zero | activation, % at 8.9 µM | 0.98% of 360,000 active | AID 540308, 2011;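 active = activation above a per-plate cutoff, the mean activation of sample wells on that plate plus 3 SD, cut at about 8% in these data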
Granule exo inh – LAMP-1 surface exposure blockers, TALL-104 cells – cell-based, flow cytometry, MLPCN library, primary screen; TALL-104 LAMP-1 surface exposure; cells stimulated with thapsigargin and PMA; inhibition, % at 10 µM; 0.66% of 360,000 active; AID 651702, 2012;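 active = inhibition above about 55%, limit read from the data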
Tb MetRS inh – T. brucei MetRS inhibitors, primary screen, biochemical, luminescence | methionyl-tRNA synthetase (Trypanosoma brucei brucei) | purified T. brucei MetRS, ATP depletion, Kinase-Glo luminescence | inhibition, % at 11.9 µM | 0.4% of 360,000 active | AID 624268, 2012;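 active = inhibition above a per-plate cutoff of the control wells' mean inhibition plus 3 SD, cut at about 5.5% in these data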
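Dosing: 11.9 µM compound single dose, 0.9% DMSO; Assay system: purified T. brucei MetRS enzyme; Measured by: Kinase-Glo luciferase luminescence reporting remaining unconsumed ATP; Schedule: 15 min plus 2 h at 25 °C.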
ABCB6 inh 2 – ABCB6 transporter inhibitors, primary screen, K562-ABCB6 cells, flow cytometry, MLPCN library | ATP-binding cassette sub-family B member 6 (Homo sapiens), Q9NP58 | K562-ABCB6 porphyrin accumulation, 1 h; hits give low values | fluorescence ratio to DMSO, % at 10 µM | 0.19% of 360,000 active | AID 602162, 2011;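 active = fluorescence ratio to DMSO below 75%, the collection mean minus 3 SD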;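 also: signal is porphyrin accumulated inside mitochondria; lower ratio means ABCB6 inhibition with less porphyrin fluorescence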
Granule exo CP1 – inhibitors of lytic granule exocytosis, confirmation, TALL-104 cells, flow cytometry, Cherry Pick01; shares compounds with Granule exo inh; LAMP-1 externalization; stimulated with PMA plus thapsigargin; inhibition, % at 10 µM; 11% of 1,500 active; in the data active = inhibition above about 60%
Of the large screens only hits and unclear results are named; the others gave an inactive call (follow-up assays come after a bar, where shown).

CCc1ccc2c(COC(=O)C3CC(=O)N(CCc4ccccc4)C3)cc(=O)oc2c1 (centres undefined)	none
Cc1sc(NC(=S)NC(=O)C2CCCCC2)c(C(N)=O)c1C	none
O=C(NC1CCCC1)c1ccc2c(c1)N(Cc1ccccc1)CCS2	Granule exo inh 70 | Granule exo CP1 inactive
COC(=O)Cc1c(CSc2ccccc2)oc2ccc(O)c(CN(C)C)c12	Granule exo inh 58 | Granule exo CP1 inactive
Cc1ccc(C(C)C)c(OCCNCc2ccccc2)c1	Granule exo inh 83 | Granule exo CP1 inactive
CCc1ccc2nc(N(CCCN(C)C)C(=O)c3ccc(S(=O)(=O)N4CCc5ccccc5C4)cc3)sc2c1	MC4R ag barr 20, Granule exo inh 77 | Granule exo CP1 87
CCOc1ccc(Cl)cc1-c1cc(C(=O)Nc2ccc(Br)cc2)[nH]n1	none
Cc1cc(OCC(F)(F)C(F)(F)C(F)(F)C(F)F)nc(N)n1	none
Cc1nnc(-c2cnn(-c3ccccc3)c2N)n1Cc1ccc(F)cc1	none
CN(C)CCCN(C(=O)c1ccc(C(=O)c2ccccc2)cc1)c1nc2ccc(F)cc2s1	Granule exo inh 59 | Granule exo CP1 inactive
O=C(Cn1c(=O)c2cccn2c2ccccc21)Nc1cc(F)ccc1F	none
CCc1ccc(S(=O)(=O)Nc2ccc(O)c3ccccc23)cc1	none
Cc1ccc(OCCC(=O)Nc2ccc(F)c(F)c2)cc1	none
COC(C[C@@H](O)[C@H](C)[C@@H](O)COCc1ccccc1)OC	Granule exo inh 70 | Granule exo CP1 inactive
CC(C)n1nccc1N(Cc1ccc(Cl)cc1)S(=O)(=O)c1ccccc1	Granule exo inh 97 | Granule exo CP1 inactive
COc1ccc(C(=O)c2coc3ccc(O)c(CN(C)C)c23)cc1	none
O=C(CCS(=O)(=O)c1ccccc1)N(CCCN1CCOCC1)c1nc2ccccc2s1	Granule exo inh 58 | Granule exo CP1 inactive
N#Cc1ccc(-c2cccs2)nc1SCc1cccnc1	none
Cc1ccccc1N1CCN(C(=O)c2ccccc2NC(=O)C2CC=CCC2C(=O)O)CC1 (centres undefined)	none
N#CC1=C(S)N=C(N)C(c2nc(-c3ccccc3)cs2)C12CCCCC2 (centres undefined)	none
Cc1cc(NCc2ccccc2)n2ncc(-c3ccccc3)c2n1	Granule exo inh 58 | Granule exo CP1 inactive
Cc1ccc(Nc2nc(NCCO)c3ccccc3n2)cc1C	Granule exo inh 58 | Granule exo CP1 inactive
COc1ccc(C(=O)Nc2ccc(OC)c([N+](=O)[O-])c2)cc1Br	none
Cc1cc(C(=O)CN2C(=O)NC(C)(c3ccc(F)c(F)c3)C2=O)c(C)n1C1CC1 (centres undefined)	Granule exo inh 60 | Granule exo CP1 inactive
Cc1ccc(C(=O)NCCN2CCOCC2)c(Cl)c1	Granule exo inh 56 | Granule exo CP1 inactive
Clc1ccc(-c2c(C3=NCCCN3)nnn2-c2ccc(Cl)cc2)cc1	Granule exo inh 56 | Granule exo CP1 inactive
Cc1onc(-c2ccccc2)c1C(=O)OCCOc1ccccc1F	Granule exo inh 80 | Granule exo CP1 inactive
O=C(NCC1CCCO1)c1cc(S(=O)(=O)Nc2ccc(Br)cc2)ccc1Cl (centres undefined)	Granule exo inh 83 | Granule exo CP1 inactive
